By Kd is commonly meant the constant that tells how readily two partners part at equilibrium. The inhibition is the share of the control response that was lost under treatment. The low end stands for a response near the control, the high end for a response far below the control. The IC50 is the concentration that inhibits the measured activity by half. Higher therefore signals a need for much substance.

Assay [1] has as its target T1, Dihydropteroate synthase (Bacillus anthracis, UniProt Q81VW8).
T1 sequence (Q81VW8 whole entry): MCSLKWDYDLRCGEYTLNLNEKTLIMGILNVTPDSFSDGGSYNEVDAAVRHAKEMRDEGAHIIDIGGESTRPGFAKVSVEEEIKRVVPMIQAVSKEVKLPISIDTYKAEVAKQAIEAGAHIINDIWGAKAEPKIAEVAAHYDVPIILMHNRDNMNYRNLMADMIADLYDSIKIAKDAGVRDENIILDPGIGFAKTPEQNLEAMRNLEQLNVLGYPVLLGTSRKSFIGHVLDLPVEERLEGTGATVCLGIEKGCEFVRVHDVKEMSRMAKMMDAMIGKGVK
Put plainly: Binding affinity to Bacillus anthracis DHPS expressed in Escherichia coli BL21 (DE3) after 30 mins by isothermal titration calorimetry. Summed up:
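ITC at 25 °C in 40 mM HEPES, 4 mM MgCl2, pH 7.6; 5% DMSO added to the buffer for the inhibitor titration. Protein was dialyzed against 50 mM HEPES, 5 mM MgCl2, pH 7.6. Nineteen injections of 500 μM ligand went into 20 μM DHPS. Kd was fitted to a one-site binding model.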
On the technique in general: ITC needs no label: the signal is the heat of the interaction.

In assay [2] the target is T2, Dihydropteroate synthase (Bacillus anthracis) (UniProt Q81VW8).
T2 sequence (whole entry): T1 sequence (Q81VW8 whole entry)
Put plainly: Inhibition of Bacillus anthracis DHPS expressed in Escherichia coli BL21 (DE3) at 500 uM after 30 mins. The essentials: (§1)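 Reaction held 5 μM 14C pABA, 10 μM enzymatically prepared dihydropterin diphosphate, 10 mM MgCl2, 2% DMSO, 50 mM HEPES pH 7.6, 10 ng DHPS. Product was separated by PEI-cellulose TLC and quantified by phosphorimaging as percent inhibition.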

For assay [3], the target named is T1, Dihydropteroate synthase. Put plainly: Inhibition of Bacillus anthracis DHPS expressed in Escherichia coli BL21 (DE3) after 30 mins. The essentials:
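Radiometric assay at 37 °C for 30 min: 5 μM 14C pABA, 10 μM enzymatically prepared dihydropterin diphosphate, 10 mM MgCl2, 2% DMSO, 50 mM HEPES pH 7.6, 5 ng DHPS, over a range of inhibitor concentrations. The reaction was stopped with acetic acid on ice. 14C dihydropteroate was separated from pABA by PEI-cellulose TLC and quantified by phosphorimaging. IC50 was obtained by curve fitting.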

Assay [4] concerns the target T2, Dihydropteroate synthase (Bacillus anthracis). Put plainly: Inhibition of Bacillus anthracis DHPS expressed in Escherichia coli BL21 (DE3) at 250 uM after 30 mins. Summed up:
as §1

In the case of `Nc1ccc(C(=O)O)cc1` [AMINOBENZOIC ACID], on Dihydropteroate synthase [1], the affinity, expressed as Kd, was 5.62 µM.

For `CN1CC=Nc2c1nc(N)[nH]c2=O`, the inhibition in assay [2] amounted to 76%. Moreover, at Dihydropteroate synthase [3], inhibition was half-maximal at 86.7 µM (IC50).

Take `Nc1nc(N)c([N+](=O)[O-])c(=O)[nH]1`: the inhibition in assay [4] is 80%. Moreover, at Dihydropteroate synthase [3], the IC50 was determined as 109 µM.

`Nc1nc2nc3c(nc2c(=O)[nH]1)CCCC3` showed an inhibition in assay [2] of 31%.

In assay [2], `Nc1nc2c(c(=O)[nH]1)N=C(CCNc1ccc(C(=O)O)cc1)CN2` gave an inhibition of 100%. On Dihydropteroate synthase [3], this compound returned an IC50 of 25.9 µM.

The compound `Cn1c(=O)c2nc(C=O)c(=O)[nH]c2n(C)c1=O` yielded an inhibition in assay [2] of 44%.

`CNc1nc(N)[nH]c(=O)c1[N+](=O)[O-]`: the inhibition in assay [2] was 53%.

In turn, `Nc1ncc(Oc2ccccc2)c(=O)[nH]1` displayed an inhibition in assay [2] of 37%.

Compound `Nc1nnc(N)c2[nH]cnc12` yielded an inhibition in assay [2] of 32%. Besides, the concentration for half-maximal inhibition (IC50) against Dihydropteroate synthase [3] was above 500 µM.

`Nc1nc2ncc(CCNc3ccc(C(=O)O)cc3)nc2c(=O)[nH]1` displayed an inhibition in assay [2] of 76%. For the same compound, at Dihydropteroate synthase [3], the IC50 is 87.1 µM.

In assay [2], `Nc1nc2ncc(C(=O)O)nc2c(=O)[nH]1` had an inhibition of 37%.

Compound `Nc1ccc2nc(CCc3nc4ccc(N)cc4[nH]3)[nH]c2c1` gave an inhibition in assay [2] of 62%.

In assay [2], `CC(C(=O)O)c1nn(C)c2nc(N)[nH]c(=O)c2c1=O` (centres undefined) returned an inhibition of 97%. The IC50 on Dihydropteroate synthase [3] turned out to be 19.8 µM.

On to `CN1CC(C(=O)O)=Nc2c1nc(N)[nH]c2=O`, for which the inhibition in assay [4] was found to be 93%. Besides, the half-maximal inhibitory concentration (IC50) at Dihydropteroate synthase [3] is 32.4 µM. Besides, at Dihydropteroate synthase [1], the Kd stood at 5.26 µM.

Regarding `Nc1nc(N)c(N=O)c(=O)[nH]1`, in assay [4], the inhibition was determined as 81%. In addition, the midpoint of inhibition against Dihydropteroate synthase [3], the IC50, lay at 8 µM.

`Cn1c(=O)c2nc(C(=O)O)c(=O)[nH]c2n(C)c1=O` came in with an inhibition in assay [2] of 33%.

Consider `CN1CC(CC(C)(C)O)=Nc2c1nc(N)[nH]c2=O`, for which the inhibition in assay [2] was found to be 54%. At Dihydropteroate synthase [3], the IC50 was 215 µM.

In turn, `Cc1cc(/C=C2/C(=O)N=C(O)N=C2O)c(C)n1C` displayed an inhibition in assay [2] of 35%.

For the compound `Nc1nc2[nH]c(=O)c(C(=O)O)nc2c(=O)[nH]1`, in assay [2], the inhibition turned out to be 70%. Half-maximal inhibition against Dihydropteroate synthase [3] (IC50) required 269 µM.

In turn, `NC(=O)c1nc[nH]c1C(N)=O` displayed an inhibition in assay [2] of 32%.

In assay [4], `Nc1nc2[nH]c(S)nc2c(=O)[nH]1` displayed an inhibition of 0%.

In assay [2], `Nc1nc(NCCCOc2ccc(C(=O)O)cc2)c(N=O)c(=O)[nH]1` yielded an inhibition of 79%.

As for `CC1CNc2nc(N)[nH]c(=O)c2N1` (centres undefined), in assay [2], the inhibition turned out to be 67%.
